System: not listed separately
Assay: Selectivity index, ratio of CC50 for mock-infected human MT4 cells to EC50 for antiviral activity against HIV1 3B infected in human MT4 cells
Format: toxicity, cell-based
Details: mock-infected (CC50) and HIV1 3B infected (EC50)
Method in brief: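 SI is CC₅₀/EC₅₀. Both values come from parallel MTT readings on mock-infected and HIV-1 IIIB-infected (100-300 CCID₅₀) MT-4 cells, in triplicate wells with serial fivefold dilutions, read after 5 days.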
Work on `Cc1cc(C#N)cc(C)c1Oc1cnc([N+](=O)[O-])c(Nc2ccc(C#N)cc2)c1` yielded a selectivity ratio greater than 79. Compound `Cc1cccc(C)c1Oc1cnc([N+](=O)[O-])c(Nc2ccc(C#N)cc2)c1` has a selectivity ratio greater than 171. For `Cc1cc(Br)cc(C)c1Oc1cnc([N+](=O)[O-])c(Nc2ccc(C#N)cc2)c1`, the selectivity ratio was greater than 64. `Cc1cc(C)c(Oc2cnc([N+](=O)[O-])c(Nc3ccc(C#N)cc3)c2)c(C)c1` gave a selectivity ratio greater than 1160. With `Cc1cc(C)c(Oc2cnc(N)c(Nc3ccc(C#N)cc3)c2)c(C)c1` the selectivity ratio was 227. Work on `N#Cc1ccc(Nc2cc(Oc3c(Br)cc(Br)cc3Br)cnc2N)cc1` yielded a selectivity ratio of 55. With `Cc1cc(C)c(Nc2cnc([N+](=O)[O-])c(Nc3ccc(C#N)cc3)c2)c(C)c1` the selectivity ratio was 3960. With `Cc1cc(Br)cc(C)c1Oc1cnc(N)c(Nc2ccc(C#N)cc2)c1` the selectivity ratio was 32. In the case of `N#Cc1ccc(Nc2cc(Oc3c(F)cc(F)cc3F)cnc2[N+](=O)[O-])cc1`, the selectivity ratio is reported as greater than 320.

System: Human immunodeficiency virus 1
Assay: Antiviral activity against HIV1 3B infected in human MT4 cells assessed as inhibition of virus-induced cytopathogenicity by measuring virus-induced syncytium formation by MTT assay
Format: functional, organism-based
Details: Human immunodeficiency virus 1, 3B
Method in brief: (§1)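 MT-4 cells, exponentially growing, spun 5 min at 220 g and resuspended at 6×10^5 cells/mL. Infected with virus stock at 100-300 CCID₅₀ (HIV-1 IIIB or HIV-2 ROD). Serial fivefold compound dilutions were tested in triplicate wells. Viability was read by MTT after 5 days at 540 and 690 nm, using the median OD of three wells.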
With `COc1cccc(OC)c1Oc1cnc([N+](=O)[O-])c(Nc2ccc(C#N)cc2)c1` the EC50 was greater than 319 µM. With `Cc1cc(C#N)cc(C)c1Oc1cnc([N+](=O)[O-])c(Nc2ccc(C#N)cc2)c1` the EC50 was 4.12 µM. `Cc1cccc(C)c1Oc1cnc([N+](=O)[O-])c(Nc2ccc(C#N)cc2)c1` showed an EC50 of 2.03 µM. For `Cc1cc(Br)cc(C)c1Oc1cnc([N+](=O)[O-])c(Nc2ccc(C#N)cc2)c1`, the EC50 was 4.41 µM. Work on `Cc1cc(C)c(Oc2cnc([N+](=O)[O-])c(Nc3ccc(C#N)cc3)c2)c(C)c1` yielded an EC50 of 0.29 µM. In the case of `Cc1cc(C)c(Oc2cnc(N)c(Nc3ccc(C#N)cc3)c2)c(C)c1`, the EC50 is reported as 0.14 µM. `N#Cc1ccc(Nc2cc(Oc3c(Br)cc(Br)cc3Br)cnc2N)cc1` showed an EC50 of 0.5 µM. `Cc1cc(C)c(Nc2cnc([N+](=O)[O-])c(Nc3ccc(C#N)cc3)c2)c(C)c1` showed an EC50 of 0.04 µM. Compound `Cc1cc(Br)cc(C)c1Oc1cnc(N)c(Nc2ccc(C#N)cc2)c1` has an EC50 of 0.84 µM. With `N#Cc1ccc(Nc2cc(Oc3c(F)cc(F)cc3F)cnc2[N+](=O)[O-])cc1` the EC50 was 1.01 µM.

Target: Human immunodeficiency virus type 1 reverse transcriptase (Human immunodeficiency virus 1, UniProt Q72547)
Assay: Inhibition of recombinant wild type HIV1 reverse transcriptase p66/p51 assessed as reduction in biotin-dUTP incorporation incubated for 40 mins using poly(rA) template and oligo(dT)16 primer by picogreen dye based spectrofluorometry
Details: not given
For `Cc1cc(C)c(Oc2cnc(N)c(Nc3ccc(C#N)cc3)c2)c(C)c1`, the IC50 was 0.09 µM. In the case of `N#Cc1ccc(Nc2cc(Oc3c(Br)cc(Br)cc3Br)cnc2N)cc1`, the IC50 is reported as 0.17 µM. Compound `Cc1cc(C)c(Nc2cnc([N+](=O)[O-])c(Nc3ccc(C#N)cc3)c2)c(C)c1` has an IC50 of 0.65 µM. `Cc1cc(Br)cc(C)c1Oc1cnc(N)c(Nc2ccc(C#N)cc2)c1` gave an IC50 of 0.26 µM.

System: Human immunodeficiency virus 1
Assay: Potency index, ratio of EC50 for nevirapine to EC50 for test compound for antiviral activity against HIV1 3B infected in human MT4 cells by MTT assay
Format: functional
Details: not given
In the case of `Cc1cc(C)c(Nc2cnc([N+](=O)[O-])c(Nc3ccc(C#N)cc3)c2)c(C)c1`, the “Ratio EC50” value is reported as 6.

System: Human immunodeficiency virus 1
Assay: Antiviral activity against HIV1 RES056 expressing reverse transcriptase K103N/Y181C double mutant infected in human MT4 cells assessed as inhibition of virus-induced cytopathogenicity by measuring virus-induced syncytium formation by MTT assay
Format: functional, organism-based
Details: Human immunodeficiency virus 1, RES056, MT4
Method in brief: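 MT-4 cells (exponentially growing, spun 5 min at 220 g, resuspended at 6×10^5 cells/mL) infected with 100-300 CCID₅₀ virus; serial fivefold compound dilutions added at start, triplicate wells, mock-infected set in parallel. Viability read by MTT reduction at 540 and 690 nm after 5 days; median OD of three wells; EC₅₀ = concentration inhibiting virus-induced syncytium formation by 50%.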
Compound `Cc1ccnc2c1NC(=O)c1cccnc1N2C1CC1` [NEVIRAPINE] has an EC50 greater than 15 µM. `Cc1cc(C#N)cc(C)c1Oc1cnc([N+](=O)[O-])c(Nc2ccc(C#N)cc2)c1` gave an EC50 greater than 324 µM. For `Cc1cccc(C)c1Oc1cnc([N+](=O)[O-])c(Nc2ccc(C#N)cc2)c1`, the EC50 was greater than 347 µM. Compound `Cc1cc(Br)cc(C)c1Oc1cnc([N+](=O)[O-])c(Nc2ccc(C#N)cc2)c1` has an EC50 greater than 285 µM. With `Cc1cc(C)c(Oc2cnc([N+](=O)[O-])c(Nc3ccc(C#N)cc3)c2)c(C)c1` the EC50 was greater than 334 µM. With `Cc1cc(C)c(Oc2cnc(N)c(Nc3ccc(C#N)cc3)c2)c(C)c1` the EC50 was greater than 32.1 µM. In the case of `N#Cc1ccc(Nc2cc(Oc3c(Br)cc(Br)cc3Br)cnc2N)cc1`, the EC50 is reported as greater than 27.7 µM. Compound `Cc1cc(C)c(Nc2cnc([N+](=O)[O-])c(Nc3ccc(C#N)cc3)c2)c(C)c1` has an EC50 greater than 168 µM. Compound `Cc1cc(Br)cc(C)c1Oc1cnc(N)c(Nc2ccc(C#N)cc2)c1` has an EC50 greater than 26.7 µM. `N#Cc1ccc(Nc2cc(Oc3c(F)cc(F)cc3F)cnc2[N+](=O)[O-])cc1` showed an EC50 greater than 324 µM.

System: Human immunodeficiency virus 2
Assay: Antiviral activity against HIV2 ROD infected in human MT4 cells assessed as inhibition of virus-induced cytopathogenicity by measuring virus-induced syncytium formation by MTT assay
Format: functional, organism-based
Details: Human immunodeficiency virus 2, ISOLATE ROD
Method in brief: as §1, with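 “three wells. EC₅₀ was taken as 50% inhibition of virus-induced syncytium formation.” for “three wells.”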
For `COc1cccc(OC)c1Oc1cnc([N+](=O)[O-])c(Nc2ccc(C#N)cc2)c1`, the EC50 was greater than 319 µM. `Cc1cc(C#N)cc(C)c1Oc1cnc([N+](=O)[O-])c(Nc2ccc(C#N)cc2)c1` gave an EC50 greater than 324 µM. In the case of `Cc1cccc(C)c1Oc1cnc([N+](=O)[O-])c(Nc2ccc(C#N)cc2)c1`, the EC50 is reported as greater than 347 µM. `Cc1cc(Br)cc(C)c1Oc1cnc([N+](=O)[O-])c(Nc2ccc(C#N)cc2)c1` showed an EC50 greater than 285 µM. Work on `Cc1cc(C)c(Oc2cnc([N+](=O)[O-])c(Nc3ccc(C#N)cc3)c2)c(C)c1` yielded an EC50 greater than 334 µM. In the case of `Cc1cc(C)c(Oc2cnc(N)c(Nc3ccc(C#N)cc3)c2)c(C)c1`, the EC50 is reported as greater than 32.1 µM. Work on `N#Cc1ccc(Nc2cc(Oc3c(Br)cc(Br)cc3Br)cnc2N)cc1` yielded an EC50 greater than 27.7 µM. `Cc1cc(C)c(Nc2cnc([N+](=O)[O-])c(Nc3ccc(C#N)cc3)c2)c(C)c1` gave an EC50 greater than 168 µM. Compound `Cc1cc(Br)cc(C)c1Oc1cnc(N)c(Nc2ccc(C#N)cc2)c1` has an EC50 greater than 26.7 µM. Work on `N#Cc1ccc(Nc2cc(Oc3c(F)cc(F)cc3F)cnc2[N+](=O)[O-])cc1` yielded an EC50 greater than 324 µM.

System: not listed separately
Assay: Cytotoxicity in mock-infected human MT4 cells assessed as reduction in cell viability by MTT assay
Format: cell-based
Details: not given
Method in brief: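 Mock-infected MT-4 cells were run in parallel with the infected series: 6×10^5 cells/mL, serial fivefold compound dilutions, triplicate wells. MTT viability was read 5 days later at 540/690 nm from the median OD of three wells. CC₅₀ is the concentration cutting OD540 of mock-infected controls by 50%.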
Work on `O=C1Nc2ccc(Cl)cc2[C@@](C#CC2CC2)(C(F)(F)F)O1` [EFAVIRENZ] yielded a CC50 greater than 6.34 µM. Compound `Cc1cc(C#N)cc(C)c1Oc1nc(Nc2ccc(C#N)cc2)nc(N)c1Br` [ETRAVIRINE] has a CC50 greater than 4.59 µM. In the case of `COc1cccc(OC)c1Oc1cnc([N+](=O)[O-])c(Nc2ccc(C#N)cc2)c1`, the CC50 is reported as greater than 319 µM. In the case of `Cc1ccnc2c1NC(=O)c1cccnc1N2C1CC1` [NEVIRAPINE], the CC50 is reported as greater than 15 µM. Compound `Cc1cc(C#N)cc(C)c1Oc1cnc([N+](=O)[O-])c(Nc2ccc(C#N)cc2)c1` has a CC50 greater than 324 µM. With `Cc1cccc(C)c1Oc1cnc([N+](=O)[O-])c(Nc2ccc(C#N)cc2)c1` the CC50 was greater than 347 µM. `Cc1cc(Br)cc(C)c1Oc1cnc([N+](=O)[O-])c(Nc2ccc(C#N)cc2)c1` showed a CC50 greater than 285 µM. In the case of `Cc1cc(C)c(Oc2cnc([N+](=O)[O-])c(Nc3ccc(C#N)cc3)c2)c(C)c1`, the CC50 is reported as greater than 334 µM. With `Cc1cc(C)c(Oc2cnc(N)c(Nc3ccc(C#N)cc3)c2)c(C)c1` the CC50 was 32.1 µM. `N#Cc1ccc(Nc2cc(Oc3c(Br)cc(Br)cc3Br)cnc2N)cc1` gave a CC50 of 27.7 µM. Compound `Cc1cc(C)c(Nc2cnc([N+](=O)[O-])c(Nc3ccc(C#N)cc3)c2)c(C)c1` has a CC50 of 168 µM. For `Cc1cc(Br)cc(C)c1Oc1cnc(N)c(Nc2ccc(C#N)cc2)c1`, the CC50 was 26.7 µM. `N#Cc1ccc(Nc2cc(Oc3c(F)cc(F)cc3F)cnc2[N+](=O)[O-])cc1` showed a CC50 greater than 324 µM.

— ChEMBL document CHEMBL4190364, “Design, synthesis and anti-HIV evaluation of novel diarylpyridine derivatives as potent HIV-1 NNRTIs” (Eur J Med Chem, 2017)
